Measurements gathered from unrelated publications.
Each line is one published result; the experiments were not run side by side.
ALK C1156Y: ALK tyrosine kinase receptor (ALK, Homo sapiens, UniProt Q9UM73, C1156Y)
ALK L1196M: ALK tyrosine kinase receptor (ALK, Homo sapiens, UniProt Q9UM73, L1196M)
ALK: ALK tyrosine kinase receptor (ALK, Homo sapiens, UniProt Q9UM73)

| SMILES | target | assay | conditions | remaining binding |
| --- | --- | --- | --- | --- |
| O=C(NCCCN1CCOCC1)c1ccc(Nc2nccc(-c3cc4ccccc4s3)n2)cc1 | ALK C1156Y | binding, competition with immobilised ligand | 1 µM | 97% |
| CN(c1nccc(-c2cnn3ncccc23)n1)C1CC1 | ALK L1196M | binding | 1 µM | 100% |
| C[C@@H](c1ccc(-n2cnc3c(N)ncnc32)cc1)N1CCc2nn(C)c(Cc3ccccc3)c2C1=O | ALK | binding, competition with immobilised ligand | 0.1 µM | 76% |
| O=C(NC[C@@H]1[C@H]2CN(C(=O)OCc3cc(C(F)(F)F)cc(C(F)(F)F)c3)C[C@@H]12)c1ccc2[nH]nnc2c1 | ALK | cell-free assay, competition with immobilised ligand | 1 µM | 79% |
| COc1cnc(Nc2cccc(S(N)(=O)=O)c2)nc1N1CCN(c2ccccc2)CC1 | ALK | binding, competition with immobilised ligand | 1 µM | 78% |
| COc1ccnn2ncc(-c3ccnc(N(C)C)n3)c12 | ALK L1196M | binding | 1 µM | 91% |
| O=C(NCCCN1CCOCC1)c1ccc(Nc2ncc(Cl)c(-c3ccc(Cl)s3)n2)cc1 | ALK C1156Y | binding, competition with immobilised ligand | 1 µM | 61% |
| COc1cnc(Nc2cccc(S(N)(=O)=O)c2)nc1N1CCN(c2ccccc2)C(=O)C1 | ALK L1196M | binding, competition with immobilised ligand | 1 µM | 81% |
| Cc1cnn2ncc(-c3ccnc(N(C)C)n3)c2c1 | ALK L1196M | binding | 1 µM | 71% |
| CN1CCN(c2ccc(Nc3nccc(-c4ccccc4)n3)cc2C(F)(F)F)CC1 | ALK L1196M | binding | 10 µM | 100% |
| O=C(Nc1c[nH]nc1C(=O)NC1CCNCC1)c1cc(F)cc(F)c1 | ALK C1156Y | binding, competition with immobilised ligand | 1 µM | 100% |
| C[C@H](c1ccc(F)cc1)N(Cc1cccc(C(=O)O)c1)C(=O)c1cnc2ccccc2c1 | ALK | cell-free assay, competition with immobilised ligand | 1 µM | 94% |
| C=CC(=O)N1CCC(C(=O)NCC(=O)N2CCN(c3nc(-c4cnc(N)nc4C(F)F)nc(N4CCOCC4)n3)CC2)CC1 | ALK | binding, competition with immobilised ligand | 1 µM | 71% |
| CN(C)c1nccc(-c2cnn3ncccc23)n1 | ALK C1156Y | binding | 1 µM | 71% |
| Cc1cnc(Nc2ccc(C(=O)N3CCC(N4CCCC4)CC3)cc2)nc1-c1cc2ccccc2s1 | ALK L1196M | binding, competition with immobilised ligand | 1 µM | 82% |
| CC1CCCN1c1nccc(-c2cnn3ncccc23)n1 (stereo not shown) | ALK L1196M | binding | 1 µM | 85% |
| O=C(NCC1CCOCC1)c1n[nH]cc1NC(=O)c1c(F)cccc1F | ALK L1196M | binding, competition with immobilised ligand | 1 µM | 100% |
| Nc1ncc2c(n1)-c1c([nH]c3ccc(C#CC4CC4)cc13)CCCC2 | ALK | binding, competition with immobilised ligand | 1 µM | 95% |
| C[C@@H]1CN(c2cc(-c3nn(C)c4ccc(OC5(C)CC5)cc34)ncn2)C[C@H](C)O1 | ALK L1196M | cell-free assay, competition with immobilised ligand | 1 µM | 98% |

| SMILES | target | assay | conditions | remaining binding |
| --- | --- | --- | --- | --- |
| COc1ncc2cc3ccccc3nc2c1C#N | ALK C1156Y | cell-free assay, competition with immobilised ligand | 5 µM | 96% |
| N#Cc1ccccc1CSc1nnc2c(n1)[nH]c1ccccc12 | ALK | binding, competition with immobilised ligand | 10 µM | 72% |
| O=C(c1ccc(Nc2ncc(Cl)c(-c3ccc(Cl)s3)n2)cc1)N1CCC(N2CCCC2)CC1 | ALK L1196M | binding, competition with immobilised ligand | 1 µM | 67% |
| c1cncc(-c2cccc(Nc3nccc(NC4CCCCC4)n3)c2)c1 | ALK L1196M | binding, competition with immobilised ligand | 10 µM | 57% |
| O=C(c1ccc(Nc2ncc(Cl)c(-c3cc4ccccc4s3)n2)cc1)N1CCC(N2CCCC2)CC1 | ALK L1196M | binding, competition with immobilised ligand | 1 µM | 100% |
| CN([C@@H]1CCc2c(CC(=O)O)c3cc(S(C)(=O)=O)ccc3n2C1)S(=O)(=O)c1ccc(F)cc1 | ALK L1196M | cell-free assay, competition with immobilised ligand | 1 µM | 89% |
| N[C@@H]1CCN(c2nccc(-c3cnn4ncccc34)n2)C1 | ALK L1196M | binding | 1 µM | 100% |
| C[C@@H]1CN(c2cc(-c3n[nH]c4ccc(OC5(C)CC5)cc34)ncn2)C[C@H](C)O1 | ALK | cell-free assay, competition with immobilised ligand | 0.1 µM | 65% |
| C[C@@H]1CN(c2ccc3ncc(-c4ccc5[nH]nc(C6CC6)c5c4)n3n2)C[C@H](C)O1 | ALK | binding, competition with immobilised ligand | 0.5 µM | 80% |
| C[C@H]1CCN(c2nccc(-c3cnn4ncccc34)n2)C1 | ALK C1156Y | binding | 1 µM | 99% |
| CO[C@@H](C)c1c(Nc2ccc([C@H](N(C)C(=O)C3CCS(=O)(=O)CC3)C(F)(F)F)cc2)cnc2cc(Cl)nn12 | ALK C1156Y | cell-free assay, competition with immobilised ligand | 1 µM | 89% |
| CCN1CCN(Cc2ccc(C(=O)Nc3ccc(C)c(Oc4ccc5c(c4)CC(=O)N5)c3)cc2C(F)(F)F)CC1 | ALK | binding, competition with immobilised ligand | 1 µM | 100% |
| F[C@@H]1CCN(c2nccc(-c3cnn4ncccc34)n2)C1 | ALK C1156Y | binding | 1 µM | 100% |
| CO[C@H]1CC[C@H](CNc2ccc(S(=O)(=O)NC(=O)c3ccc(N4CCN(CC5=C(c6ccc(Cl)cc6)CC(C)(C)CC5)CC4)cc3Oc3cnc4[nH]ccc4c3)cc2[N+](=O)[O-])CC1 | ALK C1156Y | cell-free assay, competition with immobilised ligand | 1 µM | 100% |
| CN1CCN(c2ccc(Nc3nccc(-c4cccc([N+](=O)[O-])c4)n3)cc2C(F)(F)F)CC1 | ALK C1156Y | binding | 10 µM | 42% |
| CNC(=O)[C@@H]1CC[C@@H](n2c(-c3ccc4cnccc4c3)nc3ccc(C(=O)NCc4cccc(C(N)=O)c4)cc32)C1 | ALK C1156Y | binding, competition with immobilised ligand | 1 µM | 100% |
| CCOC(=O)c1cc2cc(-c3cc(C(=O)NCc4ccc(C(=O)O)cc4)nn3C)ccc2[nH]1 | ALK L1196M | cell-free assay, competition with immobilised ligand | 0.1 µM | 98% |
| O=C(c1ccc(Nc2nccc(-c3cc4ccccc4s3)n2)cc1)N1CCC(N2CCCC2)CC1 | ALK | binding, competition with immobilised ligand | 1 µM | 84% |
